The list is not random: actives were taken first. Their share in the collection is about 4.1%.
KCNK9 block – KCNK9 potassium channel inhibitors, primary screen, HEK293 cells, thallium flux | Potassium channel subfamily K member 9 (Homo sapiens), Q9NPC2 | FluxOR thallium flux fluorescence; stronger effect = lower value | B-score at 10 µM | hit rate 1.2% among 310,000;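 active = ratio B-score over 3 SD below the library mean, with starting fluorescence within 5 SD of its mean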;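 also: negative B-score means less thallium flux so channel inhibition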
Target sequence (Q9NPC2 whole entry, looked up): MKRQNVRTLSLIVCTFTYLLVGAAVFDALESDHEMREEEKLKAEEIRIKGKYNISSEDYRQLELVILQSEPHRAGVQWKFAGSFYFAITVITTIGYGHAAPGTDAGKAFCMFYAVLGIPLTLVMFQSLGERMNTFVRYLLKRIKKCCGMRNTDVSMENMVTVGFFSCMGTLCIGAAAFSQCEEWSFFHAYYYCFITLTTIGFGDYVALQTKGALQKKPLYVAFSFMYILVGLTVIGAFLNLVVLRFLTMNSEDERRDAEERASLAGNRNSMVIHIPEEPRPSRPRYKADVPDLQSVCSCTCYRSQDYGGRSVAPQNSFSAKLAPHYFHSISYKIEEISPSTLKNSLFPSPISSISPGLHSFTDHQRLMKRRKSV
KCNQ1 block – inhibitors of human KCNQ1 channel, primary screen, cell-based, thallium flux, high-throughput; CHO-K1 KCNQ1, FluxOR thallium flux fluorescence; stronger effect = higher value; B-score at 10 µM; hit rate 1.3% among 310,000;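 active = compounds whose thallium flux B-score, printed positive for inhibition, exceeds three library SD while starting fluorescence stays within three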;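 also: channel opened by potassium depolarization with thallium stimulus after 20 min compound exposure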
KCNQ1 pot – potentiators or activators of KCNQ1 channel, primary screen, cell-based, thallium flux, high-throughput; B-score at 10 µM; hit rate 0.35% among 310,000; CHO-K1 KCNQ1, thallium flux FluxOR fluorescence; stronger effect = higher value; Potassium voltage-gated channel subfamily KQT member 1 (Homo sapiens), P51787;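 active = fluorescence ratio B-score, a plate-corrected score, at least three library SD, with initial intensity B-score within 5 SD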
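assay system = CHO-K1 cells stably expressing KCNQ1 | medium = assay buffer, equal DMSO in all wells | timing = 37 °C overnight plating, 90-min dark dye load, 20-min compound pretreatment | measured by = kinetic FluxOR thallium fluorescence, 10-s 1-Hz baseline, 110-s post-stimulus read | measure = fluorescence change relative to baseline, converted to B score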
hERG rescue – hERG rescue from dofetilide block, primary screen, cell-based, CHO-hERG, FluxOR thallium flux, dofetilide IC70; Voltage-gated inwardly rectifying potassium channel KCNH2 (Homo sapiens), Q12809; dofetilide IC70 present; activation (rescue from dofetilide block), less the hit threshold, % at 10 µM; hit rate 0.51% among 310,000; AID 1511, 2009;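 active = activation above the mean of controls blocked by dofetilide plus 5 SD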;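 also: thallium influx through hERG after potassium depolarization seen as dye fluorescence rise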
KCC2 mod – KCC2 cotransporter modulators, thallium flux, primary screen, cell-based, HEK293 KCC2, FluoZin-2 fluorescence, MLSMR | Solute carrier family 12 member 5 (Homo sapiens), Q9H2X9 | KCC2 cells, thallium flux FluoZin-2 fluorescence | B-score of Tl+ flux slope (higher = more flux/activation; lower = inhibition) at 10 µM | hit rate 2.2% among 190,000 | AID 1456, 2008;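 active = thallium flux slope and its plate-corrected score both differing from the plate sample mean at a set confidence after two filtering rounds, in either direction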;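 also: slope of fluorescence scaled to starting intensity during 10 to 20 s after thallium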
KCNK3 inh – human KCNK3 channel inhibitors, primary screen, CHO cells, FluxOR thallium flux, B-score. Potassium channel subfamily K member 3 (Homo sapiens), O14649. FluxOR fluorescence; stronger effect = lower value. hit rate 0.84% among 340,000. AID 602410, 2012. B-score at 10 µM;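 active = B-score under library mean minus 4 SD, starting fluorescence ratio at most library mean plus 5 SD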;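 also: more negative B-score means stronger inhibition of thallium flux through KCNK3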
KCC2 secondary – KCC2 modulators in sodium-free buffer, confirmation, cell-based, HEK293 KCC2, thallium flux, secondary assay; normalised thallium flux (F/F0 slope) at 10 µM; AID 1713, 2009; FluoZin2 fluorescence; stronger effect = higher value; hit rate 15% among 3,700; shares compounds with KCC2 mod;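 active = thallium flux slope above the same plate's solvent-only control mean plus 3 SD; inconclusive = the two replicate wells disagree; inactive = no significant difference from solvent-only control wells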
KCC2 bumet counter – thallium flux persisting under bumetanide in KCC2 cells, confirmation, counter-screen for KCC2 modulator project, cell-based, HEK293 KCC2, FluoZin2, secondary assay 3 | hit rate 49% among 3,700 | HEK293-KCC2 + bumetanide/ouabain; stronger effect = higher value | shares compounds with KCC2 mod | normalized thallium flux at 10 µM;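 active = thallium entry rate above the same plate's blocked-transporter control wells by more than 3 SD; inconclusive = the two repeat wells disagree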;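 also: raw slope of fluorescence over initial fluorescence between 10 and 20 s after thallium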
KCC2 sec2 – KCC2 modulators without ouabain present, confirmation, cell-based, HEK293 KCC2, thallium flux, FluoZin2, secondary assay 2. shares compounds with KCC2 mod. hit rate 23% among 3,700. AID 1715, 2009. thallium flux FluoZin2 fluorescence; actives lie on both sides; F/F0 rise rate, 10–20 s post-thallium. normalized thallium flux at 10 µM;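 active = thallium flux slope more than 3 SD above or below the plate's solvent-only control mean, mostly below; inconclusive = the two repeat wells disagreed; inactive = no significant shift from solvent-only controls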;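 also: raw slope with 0.1% DMSO as baseline and bumetanide as block control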
HEK counter1 – thallium flux modulation in parental HEK cells, confirmation, counter-screen for KCC2 modulator project, cell-based, counterscreen 1; shares compounds with KCC2 mod; HEK293 parental cells, thallium flux FluoZin2, ouabain; baseline-ratio fluorescence slope, 10–20 s after thallium; thallium flux rate (normalised fluorescence) at 10 µM; hit rate 46% among 3,700;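 active = thallium flux rate significantly above the same plate's solvent-only control wells, beyond their mean plus 3 SD; inconclusive = the two replicate wells gave conflicting results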
KCC2 ouabain – KCC2 inhibitors and activators, ouabain retest, confirmation, HEK-KCC2 cells. shares compounds with KCC2 mod. HEK293-KCC2, thallium flux FluoZin2 fluorescence; bidirectional: low = inhibitor, high = activator. raw Tl+ flux slope (below DMSO = inhibition, above = activation) at 10 µM. AID 1717, 2009. hit rate 48% among 3,700;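 active = thallium flux slope beyond 3 SD from same-plate DMSO control mean in most replicates, usually higher, sometimes lower; inconclusive = repeat tests gave conflicting results; inactive = no significant difference from controls in most replicates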;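 also: slope of initial-normalized fluorescence between seconds 10 and 20 after thallium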
HEK counter2 – native HEK Tl+ uptake effects, second counter-screen – HEK cells, counterscreen 2, counter-screen for KCC2 modulator project, confirmation; shares compounds with KCC2 mod; HEK293 parental, thallium flux FluoZin-2 fluorescence slope; thallium flux slope at 10 µM; hit rate 33% among 3,700; AID 1718, 2009;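 active = thallium flux slope above the same plate's solvent-control mean plus 3 SD in both duplicate wells; inconclusive = duplicate wells that disagreed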;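 also: run without ouabain in cells lacking the KCC2 cotransporter; slope of fluorescence scaled to its starting value between 10 and 20 s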
* marks the source's active call; other numbers are inactive results; i = inactive; ? = inconclusive; nt = no result shown.

SMILES	KCNK9 block	KCNQ1 block	KCNQ1 pot	hERG rescue	KCC2 mod	KCNK3 inh	KCC2 secondary	KCC2 bumet counter	KCC2 sec2	HEK counter1	KCC2 ouabain	HEK counter2
CCn1nc(C)cc1C(=O)N1CCCC(C(=O)c2ccc(OC)cc2C)C1 (stereo not given)	i	i	i	-12	nt	i	nt	nt	nt	nt	nt	nt
CNC(=S)N/N=C(\C)c1ccc(C(C)(C)C)cc1	i	i	i	-10	5.7*	i	0.0093	0.018*	0.032	0.022*	?	0.013*
Cc1nc(SCC(=O)NCc2ccco2)nc(C)c1C	i	i	i	-17	0.38	i	nt	nt	nt	nt	nt	nt
Cc1cc(C(=O)Nc2nc(-c3ccccn3)cs2)ccc1[N+](=O)[O-]	i	i	i	-7	2.8	i	nt	nt	nt	nt	nt	nt
Cc1cc(C(=O)CCC(=O)N2CCN(S(=O)(=O)c3cccs3)CC2)c(C)s1	i	i	i	-11	-5*	i	0.0061	0.004	?	?	0.016	0.0091
O=C(CN(CCc1ccccc1)C(=O)Cn1nnc(-c2cccs2)n1)NCc1ccco1	i	i	i	3	-4.1*	i	0.0053	0.005	0.024*	0.0069	?	0.0098
Cc1cccc(NC(=S)NNc2ncc(C(F)(F)F)cc2Cl)c1	i	i	i	-2	16*	i	0.011	0.12*	0.032	0.027*	0.055*	0.014*
O=C(O)c1cccc2c(-c3ccccc3)c(-c3ccccc3)[nH]c12	i	i	i	-16	8.6*	i	0.0098	0.023*	0.036	?	?	0.012
O=C(Nc1nnc(-c2ccncc2)o1)c1ccccc1	i	i	i	-8	1.2	i	nt	nt	nt	nt	nt	nt
CCOC(=O)COC(=O)c1ccc(Oc2cc(C)nc(SC)n2)cc1	i	i	i	-4	-1.3	i	nt	nt	nt	nt	nt	nt
CCOc1ccc(CNC(=O)c2ccc(Sc3ccc(C)cc3)c(NC(C)=O)c2)cc1	i	i	i	-12	-0.036	i	nt	nt	nt	nt	nt	nt
O=C(Nc1cccc(F)c1)c1ccc(CSc2ccccc2)o1	i	i	i	-3	-2.7	i	nt	nt	nt	nt	nt	nt
